Source: PubChem (The Scripps Research Institute Molecular Screening Center)
HCV core dimer – blocks dimerization of HCV core protein; TR-FRET GST/Flag-core106 dimerization, 1536-well; 300,000 compounds, 0.33% hits; inhibition, % at 5 µM;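 active = inhibition above the mean of all tested compounds plus 3 SD, set per screening campaign, cut at about 45% in these data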
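System – GST-tagged and Flag-tagged HCV core protein residues 1-106 · Repeats – one well for each compound · Technique – TR-FRET 671 and 617 nm emission · Doses – one concentration, 5 µM, in 0.5% DMSO · Times – 4 h, 22.5 °C incubation · Also added – Eu donor and XL665 acceptor anti-tag antibodies · Measure – percent inhibition of core106 dimerization signal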
LEDGF integ inh – blocks HIV-1 LEDGF/p75-dependent DNA integration. 370,000 compounds, 0.64% hits. AID 743269. inhibition, % at 3.7 µM. TR-FRET IN-LEDGF/p75 DNA integration, Eu/Cy5;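 active = inhibition above the screen-wide mean plus 3 SD, cut at about 13% in these data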;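 also: signal is the Cy5 over europium emission ratio at 671 and 618 nm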
TDP2 absorb – blocks human TDP2 phosphodiesterase activity. recombinant TDP2, T5PNP hydrolysis, p-nitrophenol absorbance 415 nm. AID 720702. 370,000 compounds, 0.34% hits. inhibition, % at 12.8 µM. O95551;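 active = inhibition above the mean of all tested compounds plus 3 SD, set per campaign, cut at about 25% in these data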
Target sequence (O95551 whole entry, looked up): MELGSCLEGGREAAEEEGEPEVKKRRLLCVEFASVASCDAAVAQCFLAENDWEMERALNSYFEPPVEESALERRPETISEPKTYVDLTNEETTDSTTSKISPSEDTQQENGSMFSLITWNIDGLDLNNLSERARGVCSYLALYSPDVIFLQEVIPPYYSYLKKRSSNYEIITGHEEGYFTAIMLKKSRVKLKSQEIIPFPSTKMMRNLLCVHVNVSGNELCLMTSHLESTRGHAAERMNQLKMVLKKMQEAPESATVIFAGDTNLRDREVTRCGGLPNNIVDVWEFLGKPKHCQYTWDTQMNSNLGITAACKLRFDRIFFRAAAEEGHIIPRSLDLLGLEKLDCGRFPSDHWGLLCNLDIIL
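test system = human TDP2 enzyme | input = TDP2 enzyme at 120 nM final | medium = 50 mM Tris-HCl pH 7.5 with Mg2+, KCl, DTT, BSA | also added = T5PNP substrate, 5 mM | times = 2 h at 37 °C | technique = epi absorbance | benchmarks = high control without enzyme, low control DMSO plus TDP2 | replication = each compound tested once, singlicate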
MBD2 DNA inh – inhibitors of human MBD2 binding to methylated oligonucleotide. Q9UBB5. TR-FRET. inhibition, % at 4.4 µM. 370,000 compounds, 0.31% hits; in the data active = inhibition above about 13%
UHRF1 binding – blocks human UHRF1 binding to methylated DNA; inhibition, % at 4.4 µM; UHRF1 binding to methylated oligo, TR-FRET; Q96T88; 370,000 compounds, 0.75% hits; in the data active = inhibition above about 21%;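 also: UHRF1 SRA domain binding a hemimethylated CpG hairpin DNA probe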
Each line names hits and unclear results; the compound was inactive in the other large screens. This is a sample that favours compounds with a hit; in the whole collection about 1.8% have one here.

Cc1cc(C)c(Nc2cc(S(=O)(=O)O)c(N)c3c2C(=O)c2ccccc2C3=O)c(C)c1	UHRF1 binding 22.8
Cc1n[nH]c(C)c1CCNC(=O)C1CCC(=O)N(CCc2cccc(F)c2)C1 (configuration not stated)	UHRF1 binding 22
Cc1ccc(-c2nn(-c3ccccc3)cc2/C=N/NC(=O)c2ccc(Br)o2)cc1	HCV core dimer 49
O=S(=O)(NCc1ccccc1)c1ccc(Cl)cc1	none
CCCCN1C[C@@H](COCc2ccccc2)Oc2cccc(F)c2S1(=O)=O	none (no result: HCV core dimer)
COC(=O)c1ccc(CN(c2ccccc2Cl)S(C)(=O)=O)cc1	UHRF1 binding 30
COC(=O)c1ccc2nc(-c3ccc(Cl)cc3)c(Cc3ccc(OC)cc3C)n2c1	UHRF1 binding 24.9 (no result: HCV core dimer)
O=C1C(O)=CC(=C(c2ccccc2)c2ccccc2)c2ccccc21	TDP2 absorb 26 (no result: HCV core dimer)
C[C@@H]1CCN(C2CC2)S(=O)(=O)c2ccc(N3CCC[C@@H]3CO)cc2O1	none (no result: HCV core dimer)
NC(=O)C1CCN(c2ncc(Br)s2)CC1	none (no result: HCV core dimer)
COc1ccc(Cc2nnc(NC(=O)C3CCCO3)s2)cc1OC (configuration not stated)	none
NC(=O)c1sc2nc3c(c(-c4ccco4)c2c1N)CCCC3	none
Cc1occc1-c1nnc(SCC(=O)Nc2nc(-c3ccccc3)cs2)o1	none
COc1ccc(Cc2c(-c3ccc(C)cc3)nc3ccc(Cl)cn23)c(C)c1	none (no result: HCV core dimer)
COC(=O)c1ccc(=O)c2nc3/c(=C/O)c(O)cc(=O)c3[nH]c12	LEDGF integ inh 51.8, UHRF1 binding 21.1
O=C1Nc2ccccc2SC(c2ccccc2)C1O (configuration not stated)	HCV core dimer 83.0
O=C(CCl)N1N=C(c2cccs2)CC1c1ccco1 (configuration not stated)	none
CCCCCCCCN1C(=O)[C@@H](CC(=O)NCCC(C)C)C[C@@]2(C(=O)OC)C1=C[C@H](COCc1ccccc1)O[C@@H]2C	none (no result: HCV core dimer)
CCCC1CCC2(CCCN2CCOC(=O)Nc2ccc(Br)cc2)CC1 (configuration not stated)	none (no result: HCV core dimer)
CN(C)S(=O)(=O)n1cc(/C=C(\NC(=O)c2ccccc2Cl)C(=O)N2CCCC2)c2ccccc21	none
O=C(Nn1cnnc1)c1ccc(Cl)c([N+](=O)[O-])c1	UHRF1 binding 24.7
CCOc1ccc(OCCn2c(=S)[nH]c3ccccc32)cc1	none (no result: HCV core dimer)
C[C@@H]1CN([C@@H](C)CO)C(=O)Cc2cc(NC(=O)Nc3ccc(C(F)(F)F)cc3)ccc2O[C@@H]1CN(C)S(=O)(=O)c1ccc(Cl)cc1	none (no result: HCV core dimer)
Cc1cccc2c1NC1(CCCC1)CC2C (configuration not stated)	UHRF1 binding 22.5
CCn1c2ccccc2c2cc(NC(=O)Cc3ccc(S(=O)(=O)N4CCOCC4)s3)ccc21	HCV core dimer 60
O=C(NNC(=O)C1CCC1)c1ccc(Br)cc1	none
C#CCOCCOCCOCCNc1nc(N2CCN(C(=O)[C@H](CCC(=O)O)n3cc([C@@H](N)CCCCN)nn3)CC2)nc(N2CCN(C(=O)[C@H](CCCCN)n3cc([C@@H](N)CC(N)=O)nn3)CC2)n1	UHRF1 binding 48 (no result: HCV core dimer)
CCOc1cc(NC(=O)c2ccco2)c(OCC)cc1NC(=O)CCc1ccccc1OC	LEDGF integ inh 15
Cc1ccc(OCC(=O)Nc2oc(-c3ccccc3)c(-c3ccccc3)c2C#N)cc1	HCV core dimer 47
CC(=O)c1ccc(NC(=O)NC2CCCCN(Cc3cccc(Cl)c3)C2=O)cc1 (configuration not stated)	none (no result: HCV core dimer)
O=C(O)Cc1c[nH]c2ccccc12	none
O=c1[nH]c2cc3c(cc2cc1CN(Cc1ccccc1)Cc1nnnn1Cc1ccco1)OCCO3	LEDGF integ inh 16 (no result: HCV core dimer)
CC(=O)N1CCN(C(=O)c2ccc(CNC(=O)c3cccc(Br)c3)cc2)CC1	none (no result: HCV core dimer)
Cc1nnc(SCC(=O)NCc2ccccc2Cl)[nH]c1=O	UHRF1 binding 20.9
CC(C)Cc1nnc(NC(=O)CCS(=O)(=O)c2ccc(Cl)cc2)s1	UHRF1 binding 24
COc1ccc(/C=C/C(=O)O)cc1Cl	UHRF1 binding 43.4
CC(=NNC(=O)CSc1nnc(-c2ccc(C(C)(C)C)cc2)n1-c1ccccc1)c1cccc2ccccc12	none (no result: HCV core dimer)
CC1(C(=O)Nc2cccc(C#N)c2)CCN1C(=O)C/C=C/c1ccccc1 (configuration not stated)	UHRF1 binding 24.2 (no result: HCV core dimer)
Cc1cc(C)c(NC(=O)COC(=O)c2cccc3c2C(=O)c2ccccc2C3=O)c(C)c1	none
CSc1ccccc1NC(=O)CN(C)C(=O)CCc1c[nH]c2ccccc12	UHRF1 binding 20.8
CCc1ccc2c(c1)C(C)=CC(C)(C)N2	none
O=C(/C(=C(\[O-])c1ccccc1)[n+]1ccc2ccccc2c1)c1ccc(Cl)cc1	UHRF1 binding 25
COc1cccc(C(=O)Oc2c(Br)cc(Br)cc2/C=N/NC(=O)c2cc(C)[nH]n2)c1	UHRF1 binding 30.5
COc1ccc(-c2cc(-c3nnc(SCC(=O)N4CCOCC4)n3N)[nH]n2)cc1	none (no result: HCV core dimer)
S=c1[nH]c2ccccc2n2cccc12	HCV core dimer 55
Cc1nn(C)c(C)c1/C=C/C(=O)O	UHRF1 binding 39
CC1=C(C#N)C(=O)N(C2CCS(=O)(=O)C2)C(=O)/C1=C\c1ccco1 (configuration not stated)	HCV core dimer 77.7 (no result: LEDGF integ inh, TDP2 absorb, MBD2 DNA inh, UHRF1 binding)
CCc1nnc(NC(=O)c2ccc(COc3ccccc3Cl)o2)s1	UHRF1 binding 27.8
CCn1c(SCC(=O)Nc2ccccc2-c2ccccc2)nnc1-c1ccc(Cl)cc1	none (no result: HCV core dimer)
CCCCN(CCCC)C(=O)/C=C/c1cccc([N+](=O)[O-])c1	UHRF1 binding 21.0
O=C(CC1C(=O)NCCN1C(=O)Nc1ccccc1)Nc1cccc(Cl)c1 (configuration not stated)	UHRF1 binding 32.6
O=S(=O)(c1ccc2nc(N3CCN(c4ccccc4)CC3)ccc2c1)N1CCCCC1	UHRF1 binding 22
C/C(=C/c1nc(N)n(Cc2ccccc2)c1Cc1ccccc1)Cn1[nH]c(=O)n(-c2ccccc2)c1=O	none (no result: HCV core dimer)
Cc1cccc(NC(=O)CSc2nnc(SCc3ccc(Cl)cc3)s2)c1	none (no result: HCV core dimer)
O=C1c2ccccc2C(Nc2cccnc2)N1Cc1ccc2c(c1)OCO2 (configuration not stated)	none
COc1cc(C(=O)c2ccccc2)c(OC)cc1C(=O)Nc1ccc(O)cc1	UHRF1 binding 27.3
FC(F)(F)c1ccccc1CN1CCCc2nc(-c3ccc(Br)cc3)ccc21	none (no result: HCV core dimer)
CCC(CC)c1nnc(NC(=O)COc2ccc3c(C)cc(=O)oc3c2)s1	none
O=C1CCC2(CCC(c3ccccc3)CC2)N1CCO (configuration not stated)	none (no result: HCV core dimer)
Cc1ccc(C)c(NC(=O)COC(=O)CNC(=O)C2CCCCC2)c1	UHRF1 binding 52.5 (no result: HCV core dimer)
Cc1c(Cl)c([N+](=O)[O-])nn1CCCC(=O)N1CCN(c2ccccc2)CC1	UHRF1 binding 31.2
